Molecules are shown by their SMILES.

A short description of series [1]: Half life in Sprague-Dawley rat at 1 mg/kg, iv by LC/MS/MS analysis. The format is ADME, organism-based. The following applies: in vivo. In outline:
(§1)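 Single intravenous dose to male Sprague–Dawley rats (n = 4). Jugular vein blood drawn at 0.05, 0.25, 0.5, 1, 2, 4, 8 and 24 h, heparin anticoagulant, plasma separated by centrifugation. Plasma drug level measured by LC/MS/MS.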

Series [2] in a line: Oral bioavailability (0 to infinity) in Sprague-Dawley rat at 10 mg/kg by LC/MS/MS analysis. The format is ADME, organism-based. The following applies: in vivo. In outline: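 Bioavailability from paired studies in male Sprague–Dawley rats: 1 mg/kg i.v. and 10 mg/kg p.o. (n = 4 each). Jugular vein heparinized plasma sampled up to 24 h, quantified by LC/MS/MS.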
Series [3] is described as follows: Unbound brain to plasma concentration ratio in Sprague-Dawley rat at 30 mg/kg, po measured at 1 hr by LC/MS/MS analysis. The format is ADME, organism-based. The following applies: brain and plasma, read-out: K(p,uu,brain). The method, boiled down: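 Male SD rats given 30 mg/kg orally (n = 3 per time point), killed at 1 and 3 h. Heparinized blood collected for plasma; brain rinsed in saline, weighed, homogenized in five volumes (w/v) saline. Plasma and brain levels by LC/MS/MS. Kp,uu,brain is the ratio of unbound brain to unbound plasma concentration.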

The subject of series [4] is Rattus norvegicus. Briefly: Antidepressant-like activity in Wistar rat assessed as decrease in immobility time at 10 mg/kg, po administered at 1, 5, 23.5 hrs prior to testing measured for 5 mins by forced swimming test relative to vehicle-treated control. It counts as functional. More on the design: scale not given: the % may be the effect or the level left.
Series [5] has as its target T1, Androgen receptor (Homo sapiens, UniProt P10275).
T1 sequence (P10275 whole entry): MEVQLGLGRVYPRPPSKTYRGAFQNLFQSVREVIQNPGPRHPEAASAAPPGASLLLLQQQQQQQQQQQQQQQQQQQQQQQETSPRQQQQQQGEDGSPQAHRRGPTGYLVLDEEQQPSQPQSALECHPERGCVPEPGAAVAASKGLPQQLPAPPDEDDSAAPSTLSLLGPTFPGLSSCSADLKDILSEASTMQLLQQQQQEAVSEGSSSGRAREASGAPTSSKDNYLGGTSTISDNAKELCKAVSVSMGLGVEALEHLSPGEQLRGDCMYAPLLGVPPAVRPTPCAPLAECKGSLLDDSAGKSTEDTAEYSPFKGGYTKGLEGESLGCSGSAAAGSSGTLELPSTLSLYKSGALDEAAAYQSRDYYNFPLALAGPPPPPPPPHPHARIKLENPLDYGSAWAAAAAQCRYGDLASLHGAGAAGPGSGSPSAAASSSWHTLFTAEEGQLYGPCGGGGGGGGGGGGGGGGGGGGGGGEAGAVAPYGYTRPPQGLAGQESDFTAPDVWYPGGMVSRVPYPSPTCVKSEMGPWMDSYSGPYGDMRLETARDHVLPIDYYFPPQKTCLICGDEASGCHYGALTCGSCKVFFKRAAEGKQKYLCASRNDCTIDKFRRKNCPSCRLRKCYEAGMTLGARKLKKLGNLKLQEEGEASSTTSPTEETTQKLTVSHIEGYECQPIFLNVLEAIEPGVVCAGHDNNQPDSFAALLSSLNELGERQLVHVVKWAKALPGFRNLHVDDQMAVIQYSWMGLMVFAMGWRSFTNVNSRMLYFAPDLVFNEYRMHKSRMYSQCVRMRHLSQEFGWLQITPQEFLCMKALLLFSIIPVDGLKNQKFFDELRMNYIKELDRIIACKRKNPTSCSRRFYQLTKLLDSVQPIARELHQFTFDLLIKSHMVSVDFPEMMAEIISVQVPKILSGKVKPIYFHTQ
Briefly: Displacement of [3H]methyltrienolone from cytosolic fraction of androgen receptor in human […] cells after 24 hrs by scintillation counting analysis. The format is cell-based. The method, boiled down:
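Assay run at Cerep. Binding of [³H]methyltrienolone to cytosolic androgen receptor from LNCaP cells.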
(Displacement assays read how much labelled ligand stays bound in the presence of the test substance.)

Series [6] can be described thus: AUC (0 to t) in Sprague-Dawley rat at 10 mg/kg, po by LC/MS/MS analysis. The following applies: in vivo. The format is ADME, organism-based. The method, boiled down:
(§2)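 Male Sprague–Dawley rats dosed orally (n = 4). Jugular vein blood sampled at 0.25, 0.5, 1, 2, 4, 6 and 24 h into heparin, plasma obtained by centrifugation. Concentrations determined by LC/MS/MS.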

Series [7] concerns the target Estrogen receptor beta (Homo sapiens, UniProt Q92731). As to the kind of experiment: Displacement of fluormone ES2 from human recombinant estrogen receptor-beta expressed in insect Hi5 cells after 120 mins by fluorescence polarization assay. More on the design: species or system BTI-TN-5B1-4. The method, boiled down: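 Assay run at Cerep. Fluorescence polarization with Fluormone ES2 tracer, using recombinant human ERα expressed in Sf9 cells and ERβ expressed in Hi5 cells.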
A general note: Polarisation of emitted light reports the rotation of a fluorescent probe.

Series [8] addresses T2, Glucocorticoid receptor (Homo sapiens, UniProt P04150).
T2 sequence (P04150 whole entry): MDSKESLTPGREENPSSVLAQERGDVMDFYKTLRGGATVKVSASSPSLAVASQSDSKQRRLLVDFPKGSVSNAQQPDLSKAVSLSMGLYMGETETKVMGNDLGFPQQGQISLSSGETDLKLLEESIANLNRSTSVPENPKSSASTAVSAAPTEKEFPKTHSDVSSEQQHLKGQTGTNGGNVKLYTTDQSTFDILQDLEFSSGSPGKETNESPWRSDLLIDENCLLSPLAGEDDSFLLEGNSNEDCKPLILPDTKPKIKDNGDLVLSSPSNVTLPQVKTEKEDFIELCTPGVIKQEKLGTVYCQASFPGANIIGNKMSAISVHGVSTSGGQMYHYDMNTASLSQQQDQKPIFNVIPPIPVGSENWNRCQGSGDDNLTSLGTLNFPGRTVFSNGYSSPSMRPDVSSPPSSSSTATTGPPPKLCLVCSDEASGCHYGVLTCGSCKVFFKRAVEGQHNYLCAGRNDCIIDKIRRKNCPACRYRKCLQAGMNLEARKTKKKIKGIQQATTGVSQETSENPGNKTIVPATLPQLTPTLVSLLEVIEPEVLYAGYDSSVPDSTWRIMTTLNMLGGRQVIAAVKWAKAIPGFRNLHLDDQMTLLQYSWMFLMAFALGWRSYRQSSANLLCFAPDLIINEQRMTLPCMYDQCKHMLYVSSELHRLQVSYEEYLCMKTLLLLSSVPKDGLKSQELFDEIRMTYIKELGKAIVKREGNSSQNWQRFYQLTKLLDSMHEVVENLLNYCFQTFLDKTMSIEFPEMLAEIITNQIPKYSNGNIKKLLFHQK
As to the kind of experiment: Antagonist activity at human glucocorticoid receptor transfected in CHOK1 cells assessed as inhibition of dexamethasone-induced receptor transcriptional activity after 6 hrs by luciferase reporter gene assay. It counts as cell-based, CHO-K1. For orientation: A reporter such as luciferase makes a cellular process visible.

In series [9] the test system is Rattus norvegicus. Briefly: Antidepressant-like activity in Wistar rat assessed as immobility time at 30 mg/kg, po administered at 1, 5, 23.5 hrs prior to testing measured for 5 mins by forced swimming test (reference value: 211.3 to 232.2 secs). The format is functional.
Series [10] relates to Rattus norvegicus. Briefly: Antidepressant-like activity in Wistar rat assessed as immobility time at 100 mg/kg, po administered at 1, 5, 23.5 hrs prior to testing measured for 5 mins by forced swimming test (reference value: 211.3 to 232.2 secs). It counts as functional.
Series [11] is described as follows: Half life in Sprague-Dawley rat at 10 mg/kg, po by LC/MS/MS analysis. As to conditions: in vivo. It counts as ADME, organism-based. In outline:
as §2

A short description of series [12]: AUC (0 to infinity) in Sprague-Dawley rat at 1 mg/kg, iv by LC/MS/MS analysis. It counts as ADME, organism-based. More on the design: dose 1 mg/kg, route intravenous, time infinity. The following applies: in vivo. The method, boiled down:
as §1

Estrogen receptor beta, sequence (Q92731 whole entry): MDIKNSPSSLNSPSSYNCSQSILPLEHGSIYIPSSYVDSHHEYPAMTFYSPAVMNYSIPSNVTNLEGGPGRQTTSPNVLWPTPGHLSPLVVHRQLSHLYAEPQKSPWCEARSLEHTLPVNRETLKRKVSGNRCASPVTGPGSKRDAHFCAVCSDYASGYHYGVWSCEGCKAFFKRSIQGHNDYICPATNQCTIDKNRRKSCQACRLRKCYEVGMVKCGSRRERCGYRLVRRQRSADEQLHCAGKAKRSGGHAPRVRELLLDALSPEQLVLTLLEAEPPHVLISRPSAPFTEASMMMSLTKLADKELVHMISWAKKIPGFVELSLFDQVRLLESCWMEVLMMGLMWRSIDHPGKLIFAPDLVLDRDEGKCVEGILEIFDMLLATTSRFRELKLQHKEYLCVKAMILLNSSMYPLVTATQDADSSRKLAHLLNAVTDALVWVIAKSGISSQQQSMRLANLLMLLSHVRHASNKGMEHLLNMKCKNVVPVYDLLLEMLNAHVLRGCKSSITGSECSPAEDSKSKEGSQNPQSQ

Take `Cc1noc(C)c1-c1cc2c(c3c1CCC3)NC(C)(C)C(=O)C2(C)C`: the half-life (usually how long it takes for the measured level to halve) in series [1] is 3.2 h; in [11] it was 4.6 h. Further, in [2], the bioavailability (commonly dose-corrected exposure relative to a reference, in per cent) amounted to 59%. The Kp uu at 1 h in [3] is 1.8. In addition, in series [4], the Activity worked out at 89.1%. The Ki in [5] and in [7] was more than 2300 nM in each case. For the same compound, in series [6], the AUC(0-t) – broadly, the area under the concentration-time curve up to a stated or last time point – worked out at 2420 ng·h/mL. Besides, in [8], the IC50 (as a rule, the point on the concentration scale where inhibition reaches its midpoint) is 30 nM. In addition, the Time in series [9] is on record as 170.7 s; in [10], 187.3 s. For the same compound, the AUC(0-inf) (usually total exposure, with the tail of the curve extrapolated) in series [12] was 460 ng·h/mL.

The record behind these values is ChEMBL document CHEMBL3580565, “Synthesis and Biological Evaluation of Cyclopentaquinoline Derivatives as Nonsteroidal Glucocorticoid Receptor Antagonists” (J Med Chem, 2015).
